KCNK3 block: human KCNK3 channel inhibition, primary screen; AID 602410; B-score at 10 µM; CHO-KCNK3 thallium flux, FluxOR fluorescence; stronger effect = lower value; hit rate 0.84% among 340,000; O14649;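 active = B-score under library mean minus 4 SD, starting fluorescence ratio at most library mean plus 5 SD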;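 note: more negative B-score means stronger inhibition of thallium flux through KCNK3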
hERG rescue: hERG (human) protection from proarrhythmic block. AID 1511. activation (rescue from dofetilide block), less the hit threshold, % at 10 µM. hit rate 0.51% among 310,000. CHO-hERG, FluxOR thallium flux, dofetilide IC70 present. Q12809;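 active = activation above the mean of controls blocked by dofetilide plus 5 SD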;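 note: thallium influx through hERG after potassium depolarization seen as dye fluorescence rise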
KCNQ1 inh: blocks the human KCNQ1 potassium channel; hit rate 1.3% among 310,000; CHO-K1 KCNQ1, FluxOR thallium flux fluorescence; stronger effect = higher value; B-score at 10 µM;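 active = compounds whose thallium flux B-score, printed positive for inhibition, exceeds three library SD while starting fluorescence stays within three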;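 note: channel opened by potassium depolarization with thallium stimulus after 20 min compound exposure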
Kir21 block: blocks the mouse Kir2.1 inward-rectifier potassium channel; P35561; HEK293-Kir2.1, FluxOR thallium flux fluorescence; stronger effect = lower value; B-score at 10 µM; hit rate 0.85% among 310,000; AID 1672;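 active = fluorescence ratio B-score at or below minus 3 SD of library scores, with starting-brightness B-score within 2 SD, cut at about -4.2 in these data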;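 note: channel flux triggered by added potassium and thallium sulfate stimulus; B-score of peak minus minimum fluorescence over baseline after thallium stimulus; more negative B-score means stronger Kir2.1 block with less thallium influx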
KCNK9 inh: inhibitors of human KCNK9 two-pore domain potassium channel; hit rate 1.2% among 310,000; Q9NPC2; B-score at 10 µM; HEK293 KCNK9, FluxOR thallium flux fluorescence; stronger effect = lower value;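 active = ratio B-score over 3 SD below the library mean, with starting fluorescence within 5 SD of its mean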;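 note: negative B-score means less thallium flux so channel inhibition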
Target sequence (Q9NPC2 whole entry, looked up, the tested form may be a part): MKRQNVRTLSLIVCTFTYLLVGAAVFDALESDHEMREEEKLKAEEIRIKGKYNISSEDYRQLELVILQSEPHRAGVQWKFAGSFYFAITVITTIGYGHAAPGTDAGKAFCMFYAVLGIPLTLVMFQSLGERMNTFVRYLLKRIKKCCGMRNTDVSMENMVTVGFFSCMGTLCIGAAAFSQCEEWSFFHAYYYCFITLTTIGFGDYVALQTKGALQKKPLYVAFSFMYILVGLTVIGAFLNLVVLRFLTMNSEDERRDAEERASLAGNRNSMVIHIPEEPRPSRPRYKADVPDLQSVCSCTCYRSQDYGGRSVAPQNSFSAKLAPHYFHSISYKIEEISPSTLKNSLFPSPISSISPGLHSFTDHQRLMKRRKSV
KCNQ1 act: potentiators or activators of human KCNQ1 potassium channel | CHO-K1 KCNQ1, thallium flux FluxOR fluorescence; stronger effect = higher value | hit rate 0.35% among 310,000 | B-score at 10 µM | P51787;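 active = fluorescence ratio B-score, a plate-corrected score, at least three library SD, with initial intensity B-score within 5 SD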
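Assay system: CHO-K1 cells stably expressing KCNQ1; Medium: assay buffer with matched DMSO; Also added: K+/Tl+ depolarizing stimulus; Dosing: single dose; Timing: dye 90 min, compound 20 min, room temperature; Measured by: kinetic FluxOR thallium fluorescence, 10-s 1-Hz baseline, 110-s post-stimulus read; Read-out: peak-minus-minimum fluorescence over initial fluorescence, negative-control normalized, B-scored.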
Numbers without * were called inactive; i = inactive; nt = no result given. Most compounds without a hit are left out; they make up all but 3.7% or so of the library.

SMILES | KCNK3 block | hERG rescue | KCNQ1 inh | Kir21 block | KCNK9 inh | KCNQ1 act
COc1ccc(OC)c(NC(=O)C2CC(=O)N(Cc3ccco3)C2)c1 (stereo unspecified) | i | nt | nt | nt | nt | nt
CC(C)(C)c1ccc(NC(=O)NC2CCCc3ccccc32)cc1 (stereo unspecified) | i | -4.5 | 6* | -0.91 | i | i
COc1ccc(CCNC(=O)CCC(=O)N2CCOc3ccccc32)cc1OC | i | -7.8 | i | 0.21 | i | i
O=C(NC(=S)Nc1ccccc1N1CCCCC1)c1ccco1 | i | 14.2* | i | 0.68 | i | i
Clc1ccc(CN2CCC(Cc3ccccc3)CC2)cc1 | i | -1.9 | i | -7.51* | i | i
O=[N+]([O-])c1ccc(S(=O)(=O)N2CCSC2c2ccco2)cc1 (stereo unspecified) | i | -10.1 | i | -4.63* | i | i
COc1ccc(NC(=O)CSc2nc3[nH]ncc3c(=O)[nH]2)c(OC)c1 | i | -16.8 | i | -1.49 | i | i
CN(C)c1ccc(/C=C/c2cc[n+]([O-])cc2)cc1 | nt | -38.0 | i | -10.7 | i | i
COCCn1c(SCC(=O)Nc2sccc2C(N)=O)nnc1-c1ccncc1 | i | -4.8 | i | -0.39 | i | i
COc1ccccc1NC(=O)CN1CCC(C(=O)c2ccc(F)cc2)CC1 | i | -16.0 | i | -0.43 | i | i
CN1CCN(C(c2ccccn2)c2cc(Cl)c3cccnc3c2O)CC1 (stereo unspecified) | i | -9.8 | i | -0.47 | i | i
Nc1c(Cl)cc(C(=O)NC2CC2)cc1Cl | i | nt | nt | nt | nt | nt
CC(C)=CCC/C(C)=C/CC(C)(C)CNCCN1CCNCC1 | nt | -8.2 | i | -8.25* | i | i
CN(C(=O)c1cc2n(n1)C(C(F)(F)F)CC(c1ccco1)N2)c1ccccc1 (stereo unspecified) | i | -2.9 | i | -0.21 | -6.69* | i
O=C(COc1ccc(Cl)cc1)NNC(=O)C(=O)NC1CCCCC1 | i | 15.1* | i | 0.22 | i | 11*
Cc1cc(C)c(S(=O)(=O)N2CCC(C(=O)NCc3ccco3)CC2)c(C)c1 | i | -15.8 | i | 0.81 | i | i
O=C(Nc1nc2n(n1)C(c1ccccc1)CC(c1ccc(Cl)cc1)N2)c1ccco1 (stereo unspecified) | i | -4.2 | i | -0.04 | -6.95* | i
